From ChEMBL document CHEMBL1122096, “Narcotic antagonistic potency of bivalent ligands which contain beta-naltrexamine. Evidence for bridging between proximal recognition sites” (1982) come the findings set out here.

What all share (type): functional
For assay [1], the species on record is Cavia porcellus. Briefly: Tested for the narcotic antagonistic activity by measuring the ratio of the IC50 of the ethylketazocine in the presence and in the absence in guinea pig ileum at 2*10e-8M. A digest of the protocol:
(§1)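 Isolated-tissue antagonism assays: guinea pig ileum (GPI) against ethylketazocine or morphine, with antagonist at 2×10^-8 M; mouse vas deferens (MVD) against DADLE, with antagonist at 1×10^-7 M. The value is the agonist IC50 with antagonist divided by the agonist IC50 without antagonist, both measured in the same preparation, reported ± SE.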

Assay [2] is filed under the species Mus musculus. As to the kind of experiment: Tested for the narcotic antagonistic activity by measuring the ratio of the IC50 of the DADLE in the presence and in the absence in mouse vas deferens at 1*10e-7 M. A digest of the protocol: as §1
Assay [3] is filed under the species Mus musculus. As to the kind of experiment: Partial agonist activity by measuring the % maximum agonist response in mouse vas deferens at 1*10e-7 M concentration of compound.
The species named for assay [4] is Cavia porcellus. Briefly: Partial agonist activity was determined by measuring the % maximum agonist response in guinea pig ileum at 3*10e-8 M concentration of compound.
The species named for assay [5] is Cavia porcellus. As to the kind of experiment: Tested for the narcotic antagonistic activity by measuring the ratio of the IC50 of the morphine in the presence and in the absence in guinea pig ileum at 2*10e-8M. In a few lines:
as §1

For assay [6], the species on record is Cavia porcellus. Briefly: Partial agonist activity was determined by measuring the % maximum agonist response in guinea pig ileum at 1*10e-8 M concentration of compound.
For assay [7], the species on record is Cavia porcellus. Briefly: Partial agonist activity was determined by measuring the % maximum agonist response in guinea pig ileum at 5*10e-7 M concentration of compound.
Assay [8] is filed under the species Mus musculus. Briefly: Partial agonist activity by measuring the % maximum agonist response in mouse vas deferens at 1*10e-6 M concentration of compound.
For assay [9], the species on record is Cavia porcellus. As to the kind of experiment: Partial agonist activity was determined by measuring the % maximum agonist response in guinea pig ileum at 1*10e-6 M concentration of compound.

Molecules are shown by their SMILES.

As for `Cc1ccc(S(=O)(=O)OCCOCCOCCN[C@@H]2CC[C@@]3(O)C4Cc5ccc(O)c6c5C3(CCN4CC3CC3)[C@H]2O6)cc1` (stereo not given in full), the results for the IC50 ratio in the assay filed under Cavia porcellus [1], in the assay filed under Mus musculus [2] and in the assay listed under Cavia porcellus [5] were 3.96, 4.29 and 3.78, respectively. Further, the Max agonist response in the assay listed under Mus musculus [3] was determined as 27%; in the assay filed under Cavia porcellus [4], 57%.

Take `Oc1ccc2c3c1O[C@H]1[C@H](NCCOCCOCCN[C@H]4CC[C@]5(O)C6Cc7ccc(O)c8c7C5(CCN6CC5CC5)[C@@H]4O8)CC[C@@]4(O)C(C2)N(CC2CC2)CCC314`: the Max agonist response in the assay listed under Cavia porcellus [6] is 10%; in the assay filed under Mus musculus [3], 32%. Also, the results for the IC50 ratio in the assay filed under Cavia porcellus [1], in the assay listed under Mus musculus [2] and in the assay listed under Cavia porcellus [5] were 16.91, 7.17 and 3.24, respectively.

As for `Oc1ccc2c3c1O[C@H]1[C@H](NCCOCCOCCOCCOCCOCCN[C@H]4CC[C@]5(O)C6Cc7ccc(O)c8c7C5(CCN6CC5CC5)[C@@H]4O8)CC[C@@]4(O)C(C2)N(CC2CC2)CCC314`, the results for the Max agonist response in the assay listed under Cavia porcellus [7] and in the assay listed under Mus musculus [3] were 60% and 26%, respectively. The IC50 ratio is recorded as 2.61 in the assay listed under Cavia porcellus [1], 30.67 in the assay listed under Mus musculus [2] and 5.75 in the assay filed under Cavia porcellus [5].

With `COCCOCCOCCN[C@@H]1CC[C@@]2(O)C3Cc4ccc(O)c5c4C2(CCN3CC2CC2)[C@H]1O5` (stereo not given in full), the Max agonist response in the assay listed under Mus musculus [8] turned out to be 49%; in the assay filed under Cavia porcellus [9], 67%. Moreover, the results for the IC50 ratio in the assay filed under Cavia porcellus [1], in the assay listed under Mus musculus [2] and in the assay listed under Cavia porcellus [5] were 1.63, 2.09 and 3.45, respectively.
